Holding throughout (assay type): functional
For assay [1], the species on record is Oryctolagus cuniculus. The experiment in a line: Tested for its antimetabolic activity by measuring the concentration required for [2-14C]- Urd incorporation into host cell DNA by 50%. To be noted: read-out: ID50 (the source's name). The method in brief:
(§1)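 Primary rabbit kidney (PRK) cell cultures; incorporation of [methyl-3H]thymidine or [2-14C]2'-deoxyuridine into host cell DNA measured in presence of compound; value is concentration (µg/mL) reducing label incorporation by 50%; concentrations up to 400 µg/mL.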

The species entered for assay [2] is Oryctolagus cuniculus. The experiment in a line: Tested for its antimetabolic activity by measuring the concentration required for [Me-3H] dThd incorporation into host cell DNA by 50%. The note with it: read-out: ID50 (the source's name). The method in brief: as §1
Assay [3] is filed under the species Oryctolagus cuniculus. Nature of the assay: Tested for its antiviral activity in primary rabbit kidney (PRK) cell cultures inoculated with herpes simplex type 1 virus. The method in brief: (§2)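 Primary rabbit kidney (PRK) cell cultures infected with HSV; inhibition of virus-induced cytopathogenicity scored; ID50 (µg/mL) is concentration reducing cytopathogenicity by 50%; means over three HSV-1 strains (KOS, F, McIntyre) or three HSV-2 strains (Lyons, 196, G), range across strains shown; top concentration 400 µg/mL.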

The species named for assay [4] is Oryctolagus cuniculus. The experiment in a line: Tested for its antiviral activity in primary rabbit kidney (PRK) cell cultures inoculated with herpes simplex type 2 virus. In a few lines: as §2
The species named for assay [5] is Oryctolagus cuniculus. Nature of the assay: Tested for its antiviral activity in primary rabbit kidney (PRK) cell cultures inoculated with vaccinia virus.
The species named for assay [6] is Oryctolagus cuniculus. Nature of the assay: Tested for its antiviral activity in primary rabbit kidney (PRK) cell cultures inoculated with herpes simplex type 1 virus; range 4-10. The method in brief:
as §2

Assay [7] is filed under the species Oryctolagus cuniculus. The experiment in a line: Tested for its antiviral activity in primary rabbit kidney (PRK) cell cultures inoculated with herpes simplex type 2 virus; range 0.2-0.4. The method in brief: as §2

The values that follow come from ChEMBL document CHEMBL1121399, “Synthesis of 5-[(methylthio)methyl]-2'-deoxyuridine, the corresponding sulfoxide and sulfone, and their 5'-phosphates: antiviral effects and thymidylate synthetase inhibition” (1980).

The structures appear in SMILES notation. ≈ marks a conversion by molar mass, not a printed value.

With `CS(=O)(=O)Cc1cn([C@H]2C[C@H](O)[C@@H](CO)O2)c(=O)[nH]c1=O`, the IC50 in the assay listed under Oryctolagus cuniculus [1] was more than 400 µg/mL; in the assay listed under Oryctolagus cuniculus [2], 300 µg/mL (≈ 937 µM). The ID50 was 4 µg/mL (≈ 12.5 µM) in the assay listed under Oryctolagus cuniculus [3], more than 400 µg/mL in the assay filed under Oryctolagus cuniculus [4] and 200 µg/mL (≈ 624 µM) in the assay filed under Oryctolagus cuniculus [5].
`C[S+]([O-])Cc1cn([C@H]2C[C@H](O)[C@@H](CO)O2)c(=O)[nH]c1=O` (some centres not stated): the ID50 in the assay filed under Oryctolagus cuniculus [3] and in the assay listed under Oryctolagus cuniculus [4] was more than 400 µg/mL throughout.
Regarding `CSCc1cn([C@H]2C[C@H](O)[C@@H](CO)O2)c(=O)[nH]c1=O`, the figures for the IC50 in the assay listed under Oryctolagus cuniculus [1] and in the assay listed under Oryctolagus cuniculus [2] were more than 400 µg/mL and 100 µg/mL (≈ 347 µM), respectively. The ID50 amounted to 6 µg/mL (≈ 20.8 µM) in the assay listed under Oryctolagus cuniculus [6], 4 µg/mL (≈ 13.9 µM) in the assay filed under Oryctolagus cuniculus [4] and 200 µg/mL (≈ 694 µM) in the assay filed under Oryctolagus cuniculus [5].
Turning to `O=c1[nH]c(=O)n([C@H]2C[C@H](O)[C@@H](CO)O2)cc1I` [IDOXURIDINE], the IC50 in the assay filed under Oryctolagus cuniculus [1] is 1.2 µg/mL (≈ 3.39 µM); in the assay filed under Oryctolagus cuniculus [2], 2.5 µg/mL (≈ 7.06 µM). In addition, the ID50 in the assay listed under Oryctolagus cuniculus [3] amounted to 0.15 µg/mL (≈ 0.424 µM); in the assay listed under Oryctolagus cuniculus [5], 0.2 µg/mL (≈ 0.565 µM); in the assay filed under Oryctolagus cuniculus [7], 0.3 µg/mL (≈ 0.847 µM).
